# In the library only some 5.4% were active in any assay of this set; here they are far more common.
# T cruzi repl – blocks replication of Trypanosoma cruzi | inhibition, % (concentration not given with the values) | 300,000 compounds, 1.4% hits | T. cruzi beta-gal in NIH3T3, luminescence, 90 h;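 active = mean inhibition across valid replicates above about 55%, limit read from the data; inconclusive = mean below that limit but half or more replicates reach it; inactive = mean below it, under half of replicates reach it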;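 note: signal also drops with host cell toxicity which is not excluded here; 0% = plate median of DMSO wells and 100% = zero luminescence signal; higher percent means less beta-gal luminescence so fewer parasites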
#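 compound dosing = single 50 nL compound addition per well in DMSO | material = NIH/3T3 host cells with β-galactosidase reporter T. cruzi | input = 5,000 host fibroblasts per well | timing = ≥90 h infection period, 3 h prior cell attachment | read-out basis = percent inhibition of parasite-derived β-gal signal | detection = GalScreen β-gal luminescence, detergent lysis, 60 min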
# CSC inhib – cancer stem cell inhibition; cancer stem cell-like cells viability, luminescence; inhibition, % at 7.5 µM; 300,000 compounds, 1.1% hits; AID 2717; in the data active = inhibition above about 75%; inconclusive = no clear call, values can overlap the other calls; tested in HMLE shEcad cells
# SKKanGAS inh – SKKanGAS growth inhibition; S. pyogenes SKKanGAS, kanamycin growth, BacTiter-Glo, 6 h; inhibition, % at 7.5 µM; AID 1662; 300,000 compounds, 1.3% hits;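 active = mean replicate score, as percent of positive control median, at least 50; inconclusive = mean below 50 but one replicate at or above 50; inactive = mean and every replicate below 50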;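 note: strain carries kanamycin resistance gene driven by streptokinase promoter and grows in 40 µg/ml kanamycin; loss of luminescence reflects streptokinase promoter inhibition or plain growth inhibition; 0% = median of DMSO wells and 100% = positive control at its reference dose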
# aSyn 5UTR inh – MLPCN primary screen, SNCA 5' untranslated region; alpha-synuclein 5'UTR reporter, inhibitor activity; inhibition, % (tested at 7.5 µM); 300,000 compounds, 0.82% hits; AID 1813; in the data active = inhibition above about 60%; inconclusive = no clear call, values can overlap the other calls;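 note: H4 neuroglioblastoma cells stably carrying SNCA 5'UTR luciferase fusion; 0% = DMSO wells and 100% = positive control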
# Mdm2-MdmX inh – inhibitors of human Mdm2/MdmX interaction. O15151+Q00987. SaOS-2 split-luciferase Mdm2/MdmX complementation, luminescence. inhibition, % at 8 µM. 330,000 compounds, 3% hits;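 active = inhibition of at least 50% at 8 µM in the primary screen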
# Target sequence (O15151 whole entry, looked up): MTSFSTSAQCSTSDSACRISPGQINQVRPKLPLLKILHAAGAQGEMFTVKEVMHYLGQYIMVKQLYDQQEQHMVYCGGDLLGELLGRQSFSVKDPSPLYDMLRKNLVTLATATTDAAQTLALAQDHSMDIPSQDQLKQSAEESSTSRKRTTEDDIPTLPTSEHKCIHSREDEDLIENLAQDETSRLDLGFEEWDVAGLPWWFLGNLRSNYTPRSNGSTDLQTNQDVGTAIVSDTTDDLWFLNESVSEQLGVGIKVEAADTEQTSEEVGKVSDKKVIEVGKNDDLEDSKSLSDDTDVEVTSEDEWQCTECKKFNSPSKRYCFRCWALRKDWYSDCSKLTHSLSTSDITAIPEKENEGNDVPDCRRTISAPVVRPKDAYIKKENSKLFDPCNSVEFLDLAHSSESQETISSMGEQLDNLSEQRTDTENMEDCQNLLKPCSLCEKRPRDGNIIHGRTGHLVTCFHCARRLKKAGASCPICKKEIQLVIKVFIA
# Target sequence (Q00987 whole entry, looked up): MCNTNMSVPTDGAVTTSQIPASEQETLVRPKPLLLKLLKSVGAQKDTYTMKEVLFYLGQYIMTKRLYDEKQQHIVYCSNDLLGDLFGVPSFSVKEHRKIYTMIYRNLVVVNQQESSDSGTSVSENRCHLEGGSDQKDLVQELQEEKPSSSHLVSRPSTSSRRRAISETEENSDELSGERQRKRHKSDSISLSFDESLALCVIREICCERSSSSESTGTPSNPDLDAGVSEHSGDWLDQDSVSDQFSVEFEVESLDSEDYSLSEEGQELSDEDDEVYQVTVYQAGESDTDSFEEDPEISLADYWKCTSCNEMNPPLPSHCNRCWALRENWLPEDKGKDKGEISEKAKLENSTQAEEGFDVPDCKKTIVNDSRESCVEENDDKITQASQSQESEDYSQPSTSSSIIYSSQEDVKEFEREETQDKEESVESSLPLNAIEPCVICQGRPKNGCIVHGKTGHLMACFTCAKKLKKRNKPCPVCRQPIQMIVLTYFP
# Active calls of the source: *; ? = inconclusive; . = no result given.
SMILES,T cruzi repl,CSC inhib,SKKanGAS inh,aSyn 5UTR inh,Mdm2-MdmX inh
COc1cccc(COC(=O)CCNC(=O)c2ccc(Cl)cc2)c1OC,-2.0,6.5,-13.7,-0.2,-3.0
O=C(COC(=O)c1ccccc1[N+](=O)[O-])Nc1nnc(-c2ccccc2)o1,-3.5,-3.9,0.0,10.3,27.9
Cn1ccnc1-c1ccc(-c2nccn2C)cc1,-12.5,-7.7,-0.4,0.2,-0.6
COc1ccc(C2CCCN2C(=O)Nc2ccc(Cl)cc2)cc1OC (centres undefined),7.2,1.7,-2.5,-30.5,-25.9
COc1ccc(C(C)NC(=O)c2ccc([N+](=O)[O-])cc2)cc1OC (centres undefined),-0.9,5.7,-0.2,6.7,6.4
Cc1nc2cc(-c3ccc(Cl)cc3)nn2c(C)c1CCC(=O)NC(C)c1ccc2c(c1)OCCO2 (centres undefined),28.3,12.4,25.5,73.8*,0.4
Cc1ccc(NC(=O)c2cc(-c3ccccc3)nn2-c2ccccc2)cc1,12.6,87.9*,21.8,-97.6,-1.6
O=C(COC(=O)c1ccc2ncsc2c1)Nc1ncc(Cl)cc1Cl,-24.2,-3.1,-12.7,-8.2,11.1
CCOC(=O)c1c(C)n(CC(O)CN(C)C)c2cc(Br)c(OC)cc12 (centres undefined),79.2*,-13.9,-7.4,-16.2,32.8
CCc1ccc(Cc2cnc(NC(=O)C3=NCCN3)s2)cc1,-8.3,36.9,18.0,-10.3,21.0
Cc1ccc(C)c(OCc2ccc(C(=O)Nc3ccc([N+](=O)[O-])cn3)o2)c1,.,19.5,.,.,35.6
COc1ccc(S(=O)(=O)N[C@@H](C)C(=O)OCC(=O)Nc2cc3oc4ccccc4c3cc2OC)cc1,10.4,7.6,80.3*,-128.9,-47.2
CCOc1cc(S(=O)(=O)NCCCn2ccnc2)ccc1Cl,3.5,-0.2,-4.2,0.1,20.0
OCc1ccccc1SSc1ccccc1CO,13.5,27.8,-10.6,-43.2,20.1
COc1ccc(CCNC(=O)CN(c2ccccc2OC)S(=O)(=O)c2ccc(C)cc2)cc1,60.3*,-3.3,16.8,0.7,16.5
CCCCNc1c(-c2ccc(SC(C)CC)cc2)nc2ccccn12 (centres undefined),37.2,91.9*,77.8*,-21.8,-131.0
CCCCCCSc1ccc(-c2nc3cnccn3c2NCCCC)cc1,.,104.8*,.,.,25.9
COc1cccc2c1cc1c(=O)n(CC(=O)NCCCN3CCCCC3)nc(C)n12,-15.8,-0.8,3.1,-9.1,6.6
Cc1ccc(CNC(=O)CCC2CCCN(Cc3cccc4c3OCO4)C2)o1 (centres undefined),51.9,7.9,-0.2,-3.4,5.0
Cc1cc(C)c(C#N)c(SCC(=O)Nc2nnc(-c3ccccc3)s2)n1,55.0*,5.4,11.7,-4.8,17.5
Cc1ccc(NC(=O)C(C)OC(=O)Cn2[nH]c(=O)c3ccccc3c2=O)cc1 (centres undefined),-14.2,-8.3,-5.9,-29.8,12.4
O=S(=O)(c1ccc(Cl)cc1)N1CCC(n2cnc3cc(C(F)(F)F)ccc32)CC1,55.7*,84.8*,11.5,12.3,-3.6
c1ccc(CN2CCN(c3nc(-c4ccccc4)nc(-n4ccnc4)n3)CC2)cc1,59.6*,41.8,16.0,17.9,15.9
CNc1ccc(Oc2nc([N+](=O)[O-])nn2C)cc1,68.6*,-5.2,8.4,-4.8,12.6
COC(=O)c1cccc(-n2sc3ccccc3c2=O)c1,.,25.3,.,.,27.8
SMILES,T cruzi repl,CSC inhib,SKKanGAS inh,aSyn 5UTR inh,Mdm2-MdmX inh
CCc1ccc(/C=c2\s/c(=C\C(=O)C(C)(C)C)[nH]c2=O)cc1,-0.4,66.8,102.3*,-9.5,43.8
Cc1nn(-c2ccccc2)c(Cl)c1/C=N/NC(N)=O,11.5,7.6,-3.8,-1.7,25.2
O=C(Nc1cccnc1)c1cn(-c2ccccc2)nc1-c1cccs1,11.6,7.4,-2.5,-83.9,13.7
O=C(NC(=S)Nc1ccc(N2CCCCC2)c(Cl)c1)c1cccs1,11.0,81.2*,42.5,-109.8,-12.8
COc1cc(C2SCC(=O)N2CCCN(C)C)cc(OC)c1OC (centres undefined),60.9*,-4.5,-4.7,6.4,14.2
Cc1ccc(C2C=C(c3ccccc3OC(F)F)Nc3ncnn32)cc1 (centres undefined),-8.2,24.0,-1.8,1.2,21.6
O=C(CN1CCCc2ccccc21)N/N=C/c1ccccc1,17.8,-8.9,8.0,-27.6,0.0
CCc1cccc(Nc2c([N+](=O)[O-])cc(C(=O)N3CC(=O)Nc4ccccc43)cc2[N+](=O)[O-])c1,77.4*,.,18.1,33.3,9.6
CCOC(=O)c1ccc(NC(=S)N(CCCN(CC)CC)Cc2ccco2)cc1,7.4,53.0,6.1,-16.2,0.3
O=C(CSc1nnc(-c2c[nH]c3ccccc23)o1)N(Cc1ccccc1)c1ccc(F)cc1,54.6*,25.6,22.6,4.0,43.4
Cc1ccc(S(=O)(=O)Nc2cccc(C(=O)N3CCCC3)c2)cc1F,-7.1,.,-7.2,-0.2,20.6
C=CCn1c(SCc2cc(C(C)=O)ccc2OCC)nc2ccccc2c1=O,7.1,64.0,0.4,104.0*,35.5
COc1ccc(C(=O)Nc2ncc3c(n2)CC(C)CC3=O)cc1 (centres undefined),63.9*,-2.8,-5.5,-5.2,3.8
CCC1Oc2ccc(C)cc2N(CC(=O)N(Cc2cccnc2)Cc2cccc(F)c2)C1=O (centres undefined),59.5*,3.3,4.0,13.4,13.8
Cc1csc(CN(C)C(=O)CC2C(=O)NCCN2Cc2ccc(Cl)c(F)c2)n1 (centres undefined),-8.8,1.6,-8.6,-16.5,17.5
Cc1cccc(-c2nnc3n2N=C(c2ccccc2)CS3)c1,5.9,18.7,0.0,63.0*,12.1
CN(CC(=O)Nc1ccccc1C(F)(F)F)C(=O)c1ccccc1Sc1ccccc1C#N,.,-24.8,.,.,5.7
CN1CCN(Cc2nc3ccccc3c(=O)n2Cc2nc(-c3ccc4ccccc4c3)cs2)CC1,29.1,99.3*,12.2,23.0,.
CCOC(=O)C1CCN(C(=O)c2ccc3c(=O)n4nc(Nc5cc(C)ccc5C)sc4nc3c2)CC1,-13.9,9.0,49.5*,7.0,38.0
Cc1csc(NC(=O)c2cnc3ccccc3n2)n1,0.0,-5.0,-3.1,-9.0,-32.0
COc1ccccc1NS(=O)(=O)c1cccc(NC(=O)NCCCl)c1,-1.7,-4.5,2.7,-5.4,-31.4
Cc1ccc(-c2nc(Nc3cccc(O)c3)c3ccccc3n2)cc1,0.5,111.7*,20.0,13.3,20.6
COc1ccc(C(CNC(=O)c2cccc(S(=O)(=O)N3CCc4ccccc43)c2)N(C)C)cc1 (centres undefined),.,-2.8,.,.,-13.0
COc1ccc(CNC(=O)Cn2c(=O)n(CCC(=O)N3CCCCC3)c(=O)c3sccc32)cc1,0.5,-14.5,-2.9,-0.4,8.5
CCN(CC(=O)Nc1c(F)cccc1F)C(=O)c1ccc(N2C(=O)c3ccccc3C2=O)cc1,-9.7,9.1,-3.2,9.1,21.4
